Here are results for 55 sequences from the array DNA melting data of Ke et al. (doi:10.1101/2024.01.08.574731).

Series [1] can be described thus: folding enthalpy; higher = less favourable; fluorescence melt of hairpins on a sequencing array, two-state fit. To be noted: sodium 0.088 M. The essentials: (§1)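 Bootstrapped two-state fits yielded melting temperature and folding enthalpy for library hairpins. Cy3 fluorescence, with annealed Cy3 and quencher oligos, was imaged on a sequenced MiSeq flow cell in 50 mM Na-HEPES pH 8.0, 25 mM NaCl in 2.5 °C steps up to 60 °C, and normalised to pre-quench Cy3 and to control constructs. Four replicates were combined by inverse variance, and fitted temperatures were raised by 9.35 °C to match UV melts.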

A short description of series [2]: melting temperature; fluorescence melt of hairpins on a sequencing array, two-state fit, raised by 9.35 °C to match UV melts. To be noted: sodium 0.088 M. The procedure, abridged: as §1

In the case of GATGCCGAAAGGCAATC ((((((....))).))), the folding enthalpy in series [1] was -13.8 kcal/mol. In addition, in series [2], the Tm came to 53 °C.

As for GATGCCGAAAGGCCAATC ((((((....)))..))), in series [1], the folding enthalpy is -8.85 kcal/mol. For the same sequence, the Tm in series [2] stood at 29.4 °C.

With GATGCGCGAAAGCGTATC (((.(((....))).))), the folding enthalpy in series [1] is -27.8 kcal/mol. In addition, in series [2], the Tm amounted to 63 °C.

With GATGCGGAAACGCATC ((((((....)))))), the folding enthalpy in series [1] was -31.3 kcal/mol. Moreover, the Tm in series [2] was found to be 68.2 °C.

With GATGCGGCGAAAGCCATC (((..(((....)))))), in series [1], the folding enthalpy is -11.6 kcal/mol. In series [2], the Tm amounted to 29.2 °C.

Take GATGCGGGAAACTGCATC (((((.(....).))))): in series [1], the folding enthalpy is -42.6 kcal/mol. Moreover, the Tm in series [2] was determined as 54.7 °C.

Take GATGCTGCGAAAGCAATC (((..(((....)))))): in series [1], the folding enthalpy was -9.87 kcal/mol. Also, the Tm in series [2] is 29.3 °C.

Take GATGCTGGAAACAACATC ((((.((....)).)))): in series [1], the folding enthalpy was -31.4 kcal/mol. For the same sequence, the Tm in series [2] came to 36.2 °C.

On to GATGCTGGAAACAGTATC (((.(((....))).))), for which, in series [1], the folding enthalpy was -33.8 kcal/mol. In addition, the Tm in series [2] was determined as 47 °C.

Consider GATGCTGGAAACGGTATC (((.(.(....).).))), for which the folding enthalpy in series [1] was -22.8 kcal/mol. Also, in series [2], the Tm was 31.2 °C.

Turning to GATGGACGAAAGTCATC (((.(((....)))))), the folding enthalpy in series [1] is -17.9 kcal/mol. Further, the Tm in series [2] worked out at 45.7 °C.

Turning to GATGGAGCGAAAGCTATC (((..(((....)))))), in series [1], the folding enthalpy is -10.5 kcal/mol. The Tm in series [2] is 30.2 °C.

Take GATGGCGAAAGCCGTATC ((((((....)))..))): in series [1], the folding enthalpy is -6.56 kcal/mol. In addition, the Tm in series [2] was 43.8 °C.

For GATGGCGAAAGCCTGATC ((((((....)))..))), the folding enthalpy in series [1] is -11 kcal/mol. In addition, in series [2], the Tm was 33.6 °C.

For GATGGCGGAAACACCACC (.(((.(....).))).), in series [1], the folding enthalpy was -14.8 kcal/mol. In series [2], the Tm was 30.2 °C.

As to GATGGCGGAAACGCCGTC ((.((((....)))).)), in series [1], the folding enthalpy was -21.4 kcal/mol. Moreover, the Tm in series [2] worked out at 58.3 °C.

GATGGCGGAAACGCTGTC ((..(((....)))..)): in series [1], the folding enthalpy is -17.1 kcal/mol. Moreover, the Tm in series [2] stood at 44 °C.

As to GATGGCGGAAACGTCATC ((((.((....)).)))), in series [1], the folding enthalpy is -43.7 kcal/mol. Further, the Tm in series [2] was determined as 55.3 °C.

Regarding GATGGGCCGAAAGGCATC (((..(((....)))))), the folding enthalpy in series [1] was -9.87 kcal/mol. Further, in series [2], the Tm is 34.8 °C.

In the case of GATGGGGGAAACCCCGTC ((.((((....)))).)), the folding enthalpy in series [1] was -24.7 kcal/mol. The Tm in series [2] came to 52.7 °C.

With GATGGGGGAAACCCTGTC ((..(((....)))..)), the folding enthalpy in series [1] was -22.5 kcal/mol. The Tm in series [2] was 33.2 °C.

In the case of GATGGTGGAAACACCATC (((((((....))))))), the folding enthalpy in series [1] was -39.4 kcal/mol. Further, the Tm in series [2] was 65.1 °C.

GATGTACGAAAGTAGATC (((.(((....))).))): in series [1], the folding enthalpy was -30.5 kcal/mol. In addition, the Tm in series [2] turned out to be 44 °C.

Take GATGTCCGAAAGGATATC (((.(((....))).))): in series [1], the folding enthalpy is -35.6 kcal/mol. In addition, the Tm in series [2] was determined as 52.3 °C.

Turning to GATGTCGAAAGACATC ((((((....)))))), the folding enthalpy in series [1] is -36.3 kcal/mol. Moreover, the Tm in series [2] turned out to be 66.3 °C.

Take GATGTCGGAAACGACACC (.(((((....))))).): in series [1], the folding enthalpy was -11.4 kcal/mol. Moreover, the Tm in series [2] came to 40.4 °C.

Consider GATGTGCCGAAAGGCATC (((..(((....)))))), for which, in series [1], the folding enthalpy is -8.04 kcal/mol. Moreover, the Tm in series [2] came out at 36.1 °C.

Consider GATGTGGCGAAAGCCATC (((..(((....)))))), for which the folding enthalpy in series [1] was -8.76 kcal/mol. The Tm in series [2] is 38.5 °C.

Take GATGTGGGAAACCACATC (((((((....))))))): the folding enthalpy in series [1] is -42.1 kcal/mol. Also, in series [2], the Tm worked out at 60.9 °C.

Turning to GATGTGGGAAACCGCATC ((((.((....)).)))), the folding enthalpy in series [1] is -46.4 kcal/mol. In addition, the Tm in series [2] amounted to 51.9 °C.

Turning to GATGTTGGAAACAATATC (((.(((....))).))), the folding enthalpy in series [1] is -27.1 kcal/mol. For the same sequence, in series [2], the Tm is 37.5 °C.

Take GATGTTGGAAACAATGTC ((..(((....)))..)): the folding enthalpy in series [1] was -17.1 kcal/mol. Also, in series [2], the Tm amounted to 31.1 °C.

On to GATGTTGGAAACAGCATC ((((.((....)).)))), for which, in series [1], the folding enthalpy is -25 kcal/mol. Further, in series [2], the Tm worked out at 45.5 °C.

For the sequence GATTACCGAAAGGTTATC (((.(((....))).))), in series [1], the folding enthalpy is -26.1 kcal/mol. Moreover, the Tm in series [2] is 42.4 °C.

Take GATTACGAAAGTAGAATC ((((((....)))..))): in series [1], the folding enthalpy is -14.4 kcal/mol. Also, the Tm in series [2] is 27.4 °C.

In the case of GATTACGGAAACGTAATC (((((((....))))))), in series [1], the folding enthalpy was -50.2 kcal/mol. Also, in series [2], the Tm turned out to be 55.5 °C.

As for GATTAGCGAAAGCTTATC (((.(((....))).))), the folding enthalpy in series [1] was -20.5 kcal/mol. The Tm in series [2] was determined as 39.1 °C.

Regarding GATTATGGAAACATAATC (((((((....))))))), in series [1], the folding enthalpy was -38.2 kcal/mol. Besides, the Tm in series [2] amounted to 49.1 °C.

In the case of GATTATGGAAACGTAATC (((((.(....).))))), in series [1], the folding enthalpy was -36.5 kcal/mol. Further, in series [2], the Tm turned out to be 35.6 °C.

Regarding GATTCACGAAAGTGCATC (((.(((....))).))), the folding enthalpy in series [1] was -26.4 kcal/mol. Moreover, in series [2], the Tm was found to be 40.2 °C.

Take GATTCACGAAAGTGGATC (((.(((....))).))): the folding enthalpy in series [1] is -39.1 kcal/mol. In addition, the Tm in series [2] amounted to 52.5 °C.

Take GATTCAGGAAACTGGATC (((.(((....))).))): in series [1], the folding enthalpy is -36.7 kcal/mol. Further, the Tm in series [2] was found to be 41.9 °C.

As for GATTCCGAAAGGAAAATC ((((((....)))..))), the folding enthalpy in series [1] is -14 kcal/mol. Further, the Tm in series [2] worked out at 32.3 °C.

As for GATTCCGAAAGGATATC ((((((....))).))), in series [1], the folding enthalpy was -20.7 kcal/mol. Moreover, in series [2], the Tm is 39.5 °C.

Regarding GATTCCGGAAACGGAACC (.(((((....))))).), in series [1], the folding enthalpy is -13.6 kcal/mol. Moreover, the Tm in series [2] worked out at 40.1 °C.

Consider GATTCGCGAAAGCGGATC (((.(((....))).))), for which the folding enthalpy in series [1] is -27.7 kcal/mol. The Tm in series [2] was found to be 60.5 °C.

In the case of GATTGACGAAAGTCGATC (((.(((....))).))), the folding enthalpy in series [1] was -29.6 kcal/mol. Moreover, in series [2], the Tm was determined as 54.2 °C.

Consider GATTGAGAAATCAATC ((((((....)))))), for which, in series [1], the folding enthalpy was -25.9 kcal/mol. For the same sequence, the Tm in series [2] came out at 45.5 °C.

Take GATTGCCGAAAGGCATC (((.(((....)))))): the folding enthalpy in series [1] was -10.3 kcal/mol. For the same sequence, the Tm in series [2] is 44.6 °C.

As to GATTGCCGAAAGGCGATC (((.(((....))).))), the folding enthalpy in series [1] is -28.4 kcal/mol. In addition, the Tm in series [2] came out at 61.9 °C.

As for GATTGCGAAAGCAAGATC ((((((....)))..))), in series [1], the folding enthalpy was -14.8 kcal/mol. Further, the Tm in series [2] is 50.2 °C.

In the case of GATTGCGAAAGCACAATC ((((((....)))..))), in series [1], the folding enthalpy is -10.8 kcal/mol. Moreover, the Tm in series [2] was 32.7 °C.

GATTGCGAAAGCACGATC ((((((....)))..))): the folding enthalpy in series [1] was -7.93 kcal/mol. In addition, the Tm in series [2] was determined as 28.7 °C.

With GATTTACGAAAGTAATC (((.(((....)))))), the folding enthalpy in series [1] was -17.8 kcal/mol. The Tm in series [2] was 32 °C.

As for GATTTAGAAATAAATC ((((((....)))))), in series [1], the folding enthalpy is -18.8 kcal/mol. For the same sequence, the Tm in series [2] came out at 34.4 °C.
